≈ marks a conversion by molar mass, not a printed value. Calls of active or inactive are those of the source. The calls are words filed in the database; no cut-off is given here.
Columns and labels:
Staphylococcus aureus [1] = assay: Antibacterial activity against Staphylococcus aureus isolate 2712 assessed as reduction in bacterial count at 20 ug/ml after 24 hrs by time-kill assay; assay type: functional, organism-based
In short: (§1)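 Overnight Mueller-Hinton broth cultures were diluted in cation-adjusted MH broth. About 10^6 to 10^7 CFU went into MH broth with 20 μg/ml dicloxacillin at 35°C. Viable counts were made by spreading 0.1 ml at 0, 1, 3, 6, 9, 14, 24, 30, 42 and 48 h. Three runs, with the median CFU plotted semilogarithmically.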

Staphylococcus aureus [2] = assay: Antibacterial activity against Staphylococcus aureus isolate 1326 infected in Wistar rat thigh infection model assessed as bacterial load per gram of thigh at 200 mg/kg, sc administered 2 hrs postinfection and every 6 hrs thereafter for 1 day measured after 24 hrs (reference value: 8.6%); assay type: functional; settings: route subcutaneous
Staphylococcus aureus [3] = assay: Antibacterial activity against Staphylococcus aureus isolate 1552 infected in Wistar rat thigh infection model assessed as bacterial load per gram of thigh at 200 mg/kg, sc administered 2 hrs postinfection and every 6 hrs thereafter for 1 day measured after 24 hrs (reference value: 8.6%); assay type: functional; settings: route subcutaneous
Staphylococcus aureus [4] = assay: Antibacterial activity against Staphylococcus aureus isolate 4666 infected in Wistar rat thigh infection model assessed as bacterial load per gram of thigh at 200 mg/kg, sc administered 2 hrs postinfection and every 6 hrs thereafter for 1 day measured after 24 hrs (reference value: 8.6%); assay type: functional; settings: route subcutaneous
Staphylococcus aureus [5] = assay: Antibacterial activity against Staphylococcus aureus isolate 6083 infected in Wistar rat thigh infection model assessed as bacterial load per gram of thigh at 200 mg/kg, sc administered 2 hrs postinfection and every 6 hrs thereafter for 1 day measured after 24 hrs (reference value: 8.6%); assay type: functional; settings: route subcutaneous
Staphylococcus aureus [6] = assay: Antibacterial activity against Staphylococcus aureus isolate 2712 infected in Wistar rat thigh infection model assessed as bacterial load per gram of thigh at 200 mg/kg, sc administered 2 hrs postinfection and every 6 hrs thereafter for 1 day measured after 24 hrs (reference value: 8.6%); assay type: functional; settings: route subcutaneous
Staphylococcus aureus [7] = assay: Antibacterial activity against Staphylococcus aureus isolate 29213 infected in Wistar rat thigh infection model assessed as bacterial load per gram of thigh at 200 mg/kg, sc administered 2 hrs postinfection and every 6 hrs thereafter for 1 day measured after 24 hrs (reference value: 8.6%); assay type: functional; settings: route subcutaneous
Staphylococcus aureus [8] = assay: Antibacterial activity against Staphylococcus aureus isolate 1306 infected in Wistar rat thigh infection model assessed as bacterial load per gram of thigh at 200 mg/kg, sc administered 2 hrs postinfection and every 6 hrs thereafter for 1 day measured after 24 hrs (reference value: 8.6%); assay type: functional; settings: route subcutaneous
Staphylococcus aureus [9] = assay: Antibacterial activity against Staphylococcus aureus isolate 1306 by agar dilution method; assay type: functional
Staphylococcus aureus [10] = assay: Antibacterial activity against Staphylococcus aureus isolate 1326 by agar dilution method; assay type: functional
In short: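 mecA-positive clinical isolate collected October–November 2006, species confirmed on Vitek 2. MIC determined by agar dilution following CLSI guidelines, with 2-μg/ml concentration steps from 2 to 16 μg/ml.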

Staphylococcus aureus [11] = assay: Antibacterial activity against Staphylococcus aureus isolate 1552 by agar dilution method; assay type: functional
Staphylococcus aureus [12] = assay: Antibacterial activity against Staphylococcus aureus isolate 4666 by agar dilution method; assay type: functional
Staphylococcus aureus [13] = assay: Antibacterial activity against Staphylococcus aureus isolate 6083 by agar dilution method; assay type: functional
Staphylococcus aureus [14] = assay: Antibacterial activity against Staphylococcus aureus isolate 2712 by agar dilution method; assay type: functional
Staphylococcus aureus [15] = assay: Antibacterial activity against mecA-negative Staphylococcus aureus isolate 29213 by agar dilution method; assay type: functional
Staphylococcus aureus [16] = assay: Effect on growth of Staphylococcus aureus isolate 1306 assessed as highest compound concentration at which cell growth occurred measured after 48 hrs; assay type: functional
In short: (§2)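 Overnight cultures were set to 4 McFarland in cation-adjusted MH broth and spread at about 10^8, 10^7 and 10^6 CFU, or 10^4 if growth was confluent. Colonies were counted after 48 h at 35°C. Three runs, median CFU.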

Staphylococcus aureus [17] = assay: Effect on growth of Staphylococcus aureus isolate 1326 assessed as highest compound concentration at which cell growth occurred measured after 48 hrs; assay type: functional; in short: as §2
Staphylococcus aureus [18] = assay: Effect on growth of Staphylococcus aureus isolate 1552 assessed as highest compound concentration at which cell growth occurred measured after 48 hrs; assay type: functional; in short: as §2
Staphylococcus aureus [19] = assay: Effect on growth of Staphylococcus aureus isolate 4666 assessed as highest compound concentration at which cell growth occurred measured after 48 hrs; assay type: functional; in short: as §2
Staphylococcus aureus [20] = assay: Effect on growth of mecA-negative Staphylococcus aureus isolate 29213 by assessed as highest compound concentration at which cell growth occurred measured after 48 hrs; assay type: functional; in short: as §2
Staphylococcus aureus [21] = assay: Effect on growth of Staphylococcus aureus isolate 1326 assessed as highest compound concentration at which cell growth occurred measured after 48 hrs in presence of 2% NaCl; assay type: functional
In short: (§3)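 Inocula of about 10^8 to 10^6 CFU came from a 4 McFarland suspension. Colonies were counted after 48 h at 35°C. Three runs, median CFU.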

Staphylococcus aureus [22] = assay: Effect on growth of against Staphylococcus aureus isolate 4666 assessed as highest compound concentration at which cell growth occurred measured after 48 hrs in presence of 2% NaCl; assay type: functional; in short: as §3
Staphylococcus aureus [23] = assay: Antibacterial activity against Staphylococcus aureus isolate 1306 assessed as reduction in bacterial count at 20 ug/ml after 24 hrs by time-kill assay; assay type: functional, organism-based; in short: as §1
Staphylococcus aureus [24] = assay: Antibacterial activity against Staphylococcus aureus isolate 1326 assessed as reduction in bacterial count at 20 ug/ml after 24 hrs by time-kill assay; assay type: functional, organism-based; in short: as §1
Staphylococcus aureus [25] = assay: Antibacterial activity against Staphylococcus aureus isolate 1552 assessed as reduction in bacterial count at 20 ug/ml after 24 hrs by time-kill assay; assay type: functional, organism-based; in short: as §1
Staphylococcus aureus [26] = assay: Antibacterial activity against Staphylococcus aureus isolate 4666 assessed as reduction in bacterial count at 20 ug/ml after 24 hrs by time-kill assay; assay type: functional, organism-based; in short: as §1
Staphylococcus aureus [27] = assay: Antibacterial activity against mecA-negative Staphylococcus aureus isolate 29213 assessed as reduction in bacterial count at 20 ug/ml after 24 hrs by time-kill assay; assay type: functional, organism-based; in short: as §1
Staphylococcus aureus [28] = assay: Antibacterial activity against Staphylococcus aureus isolate 6083 assessed as reduction in bacterial count at 20 ug/ml after 24 hrs by time-kill assay; assay type: functional, organism-based; in short: as §1

Cc1onc(-c2ccccc2)c1C(=O)N[C@@H]1C(=O)N2[C@@H]1SC(C)(C)[C@@H]2C(=O)O [OXACILLIN]
inhibition (Staphylococcus aureus [1]): inactive
Activity (Staphylococcus aureus [2]): 4.3%
Activity (Staphylococcus aureus [3]): 9.1%
Activity (Staphylococcus aureus [4]): 10.4%
Activity (Staphylococcus aureus [5]): 6.2%
Activity (Staphylococcus aureus [6]): 8.8%
Activity (Staphylococcus aureus [7]): 12.4%
Activity (Staphylococcus aureus [8]): 9.7%
MIC (Staphylococcus aureus [9]): 0.5 µg/mL (≈ 1.25 µM)
MIC (Staphylococcus aureus [10]): 0.25 µg/mL (≈ 0.623 µM)
MIC (Staphylococcus aureus [11]): 1 µg/mL (≈ 2.49 µM)
MIC (Staphylococcus aureus [12]): 1 µg/mL (≈ 2.49 µM)
MIC (Staphylococcus aureus [13]): 6 µg/mL (≈ 14.9 µM)
MIC (Staphylococcus aureus [14]): 256 µg/mL (≈ 638 µM)
MIC (Staphylococcus aureus [15]): 0.125 µg/mL (≈ 0.311 µM)
Activity (Staphylococcus aureus [16]): 32 µg/mL
Activity (Staphylococcus aureus [17]): 0.5 µg/mL
Activity (Staphylococcus aureus [18]): 64 µg/mL
Activity (Staphylococcus aureus [19]): 1 µg/mL
Activity (Staphylococcus aureus [20]): 0.5 µg/mL
Activity (Staphylococcus aureus [21]): 1 µg/mL
Activity (Staphylococcus aureus [22]): 2 µg/mL
inhibition (Staphylococcus aureus [23]): Active
inhibition (Staphylococcus aureus [24]): Active
inhibition (Staphylococcus aureus [25]): Active
inhibition (Staphylococcus aureus [26]): Active
inhibition (Staphylococcus aureus [27]): Active
inhibition (Staphylococcus aureus [28]): Active

— ChEMBL document CHEMBL1629556 (2008)
